Compound activity: PubChem BioAssay, Johns Hopkins Ion Channel Center
RGS4 inh – human RGS4 inhibition | HEK293 M3R/RGS4 inducible, Fluo-4 calcium flux; active compounds read high; triggered by carbachol at its EC20 | B-score at 10 µM | 310,000 compounds, 0.45% hits | P49798;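 active means B-score, a plate-corrected calcium signal, over three deviations above library mean, with baseline fluorescence within five deviations of library mean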;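 further: RGS4 expression induced by doxycycline in cells with stable M3 receptor; B-score is computed from the integrated fluorescence ratio over baseline after carbachol; higher B-score means a larger calcium signal and so more RGS4 inhibition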
Target sequence (P49798 whole entry, looked up): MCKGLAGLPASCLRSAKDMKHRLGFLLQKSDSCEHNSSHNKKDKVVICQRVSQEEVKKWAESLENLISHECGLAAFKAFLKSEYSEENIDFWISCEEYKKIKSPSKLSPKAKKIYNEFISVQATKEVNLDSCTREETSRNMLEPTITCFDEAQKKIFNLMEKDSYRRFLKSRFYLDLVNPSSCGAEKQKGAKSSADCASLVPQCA
MrgX1 PAM – human MrgX1 positive allosteric modulation, primary screen. Q96LB2. MrgX1-HEK293, Fluo-4 calcium flux, FDSS; active compounds read high. B-score at 10 µM. 310,000 compounds, 0.63% hits;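 active means plate-corrected calcium response at least 3 library SD above typical, normal starting fluorescence, not activating the receptor alone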;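 further: compound read alongside a low EC10 to EC30 dose of BAM8-22 agonist; peak minus trough fluorescence over baseline measured at the second addition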
Target sequence (Q96LB2 whole entry, looked up): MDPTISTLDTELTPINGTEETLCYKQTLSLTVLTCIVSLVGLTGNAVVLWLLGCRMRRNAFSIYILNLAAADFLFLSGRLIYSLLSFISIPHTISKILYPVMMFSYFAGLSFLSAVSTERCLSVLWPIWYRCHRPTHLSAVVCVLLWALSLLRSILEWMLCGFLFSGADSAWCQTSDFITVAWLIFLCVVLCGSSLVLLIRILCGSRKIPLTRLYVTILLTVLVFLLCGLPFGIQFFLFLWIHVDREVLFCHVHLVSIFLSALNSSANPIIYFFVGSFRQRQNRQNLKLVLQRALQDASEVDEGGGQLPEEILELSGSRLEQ
RGS4 act – RGS4 potentiation or activation; B-score at 10 µM; HEK293 M3R/inducible RGS4, carbachol calcium flux Fluo4; active compounds read low; 310,000 compounds, 0.92% hits; AID 463111;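 active means B-score of the integrated calcium signal more than 4 SD below the library mean, with starting fluorescence not abnormally high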;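 further: negative B-score means reduced calcium response which marks RGS4 activation or potentiation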
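Material: M3R-expressing HEK293 line, RGS4 induced by doxycycline | Schedule: Overnight RGS4 induction, 30 min dye load 37 °C, 20 min compound RT | Measured by: Fluo4 fluorescence kinetic imaging of calcium | Read-out: Integrated calcium ratio converted to B score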
MrgX1 antag – blocks BAM8-22 activation of human MrgX1 receptor | B-score at 10 µM | Q96LB2 | 310,000 compounds, 1.3% hits | MRGX1-HEK293 calcium flux, Fluo-4, BAM8-22 antagonism; active compounds read low | AID 588676;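 active means calcium-response B-score plate-corrected more than 3 library SD below zero, starting fluorescence within 5 deviations, no agonist response on first addition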;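 further: peak minus trough fluorescence over baseline after final BAM8-22 challenge near maximal dose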
MrgX1 agonist – activates human MrgX1 receptor signaling; Q96LB2; B-score at 10 µM; MrgX1-HEK293 cells, Fluo-4 calcium fluorescence, agonist mode; active compounds read high; 310,000 compounds, 0.44% hits;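 active means calcium response B-score plate-corrected fluorescence ratio at least 3 library SD, with starting fluorescence B-score inside 5 SD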
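Test system: Stable human MrgX1 HEK293 cell line | Schedule: Overnight plating before 1 h dye loading | Read-out basis: Baseline-normalised fluorescence change ratio, B-scored | Detection: Kinetic calcium dye fluorescence, Fluo-4 NW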
An asterisk follows results filed as active. Sampled rows, rich in hits. Any-hit rate of the full collection: about 3.5%.

How did CCOC(=O)c1c(-c2ccccc2)oc2ccc(OCC(O)CNCCN(C)C)cc12 (stereo unspecified) do in these assays?
RGS4 inh: inactive; MrgX1 PAM: inactive; RGS4 act: -7.6*; MrgX1 antag: inactive; MrgX1 agonist: inactive

Results for CN(Cc1ccccc1F)Cc1cc(=O)oc2cc(O)c(Cl)cc12 ?
RGS4 inh: inactive; MrgX1 PAM: inactive; RGS4 act: inactive; MrgX1 antag: inactive; MrgX1 agonist: inactive

How did CCCc1cc(=O)oc2cc(C)cc(OCC(=O)NCCCN3CCCC3=O)c12 do in these assays?
RGS4 inh: inactive; MrgX1 PAM: inactive; RGS4 act: inactive; MrgX1 antag: inactive; MrgX1 agonist: inactive

How did CCNC(=O)NCCNC(=O)c1cc(OCC(F)(F)F)ccc1OCC(F)(F)F do in these assays?
RGS4 inh: inactive; MrgX1 PAM: inactive; RGS4 act: inactive; MrgX1 antag: -5.5*; MrgX1 agonist: inactive

Results for CC(C(=O)NN)c1ccc([N+](=O)[O-])cc1 (stereo unspecified) ?
RGS4 inh: inactive; MrgX1 PAM: 9.2*; RGS4 act: inactive; MrgX1 antag: inactive; MrgX1 agonist: inactive

Results for CCN(CC)C(=O)CN(c1cc2c(cc1OC)oc1ccccc12)S(=O)(=O)c1ccccc1 ?
MrgX1 PAM: inactive; MrgX1 antag: -9.1*; MrgX1 agonist: inactive

What do the screens show for `Cc1cc(OC(=O)c2ccccc2Cl)cc(=O)n1C`?
RGS4 inh: inactive; MrgX1 PAM: 10*; RGS4 act: inactive; MrgX1 antag: inactive; MrgX1 agonist: inactive

What do the screens show for `COc1ccc(NC(=S)NC(=O)C2CCCCC2)cc1`?
RGS4 inh: inactive; MrgX1 PAM: inactive; RGS4 act: inactive; MrgX1 antag: inactive; MrgX1 agonist: inactive

How did CC(C)Oc1cccc(-c2cc(C(=O)N3CCN(c4ncccn4)CC3)c3ccccc3n2)c1 do in these assays?
RGS4 inh: inactive; MrgX1 PAM: inactive; RGS4 act: -7.4*; MrgX1 antag: inactive; MrgX1 agonist: inactive

How did COCCNC(=O)CS(=O)Cc1nc(-c2ccccc2C)oc1C (stereo unspecified) do in these assays?
RGS4 inh: inactive; MrgX1 PAM: inactive; RGS4 act: inactive; MrgX1 antag: -5.3*; MrgX1 agonist: inactive

What do the screens show for `O=c1c2cc(Br)ccc2nc(-c2ccc([N+](=O)[O-])cc2)n1O`?
RGS4 inh: inactive; MrgX1 PAM: inactive; RGS4 act: inactive; MrgX1 antag: inactive; MrgX1 agonist: 133*

How did CC1(C)CC(=O)C(N=Nc2ccc(-c3ccccc3)cc2)=C(O)C1 do in these assays?
RGS4 inh: inactive; MrgX1 PAM: inactive; RGS4 act: inactive; MrgX1 antag: inactive; MrgX1 agonist: inactive

What do the screens show for `O=C(O)CSc1nnc(-c2ccncc2)n1C1CCCCC1`?
RGS4 inh: inactive; MrgX1 PAM: inactive; RGS4 act: inactive; MrgX1 antag: inactive; MrgX1 agonist: inactive

What do the screens show for `COc1cc(/C=N/NC(=O)c2ccc(F)cc2)ccc1OC(=O)c1ccco1`?
RGS4 inh: inactive; MrgX1 PAM: inactive; RGS4 act: inactive; MrgX1 antag: inactive; MrgX1 agonist: inactive

How did COc1ccc2c(c1)nc(SCC(=O)c1cccs1)n2C do in these assays?
RGS4 inh: inactive; MrgX1 PAM: inactive; RGS4 act: inactive; MrgX1 antag: inactive; MrgX1 agonist: inactive

How did CCOC(=O)CC1C(=O)NCCN1c1nc2ccc(C)cn2c(=O)c1/C=C1\SC(=S)N(CC(C)C)C1=O (stereo unspecified) do in these assays?
RGS4 inh: inactive; MrgX1 PAM: inactive; RGS4 act: inactive; MrgX1 antag: inactive; MrgX1 agonist: 103*

Results for O=C(Cc1ccccc1)NC(=S)Nc1ccc2oc(-c3ccccc3)nc2c1 ?
RGS4 inh: inactive; MrgX1 PAM: inactive; RGS4 act: inactive; MrgX1 antag: inactive; MrgX1 agonist: inactive

How did O=C(NCc1ccccc1)c1sc(=S)n2c1[nH]c(=O)c1ccccc12 do in these assays?
RGS4 inh: inactive; MrgX1 PAM: inactive; RGS4 act: inactive; MrgX1 antag: inactive; MrgX1 agonist: 51*

Results for C[C@H](NC(=O)c1nc[nH]c1C(=O)N[C@@H](CCCCNC(=O)OC(C)(C)C)C(=O)OC(C)(C)C)c1ccccc1 ?
RGS4 inh: inactive; MrgX1 PAM: inactive; RGS4 act: inactive; MrgX1 antag: inactive; MrgX1 agonist: inactive

How did O=C(O)C(c1ccccc1)N1C(=O)/C(=C\c2ccc(O)c(O)c2)SC1=S (stereo unspecified) do in these assays?
RGS4 inh: inactive; MrgX1 PAM: inactive; RGS4 act: inactive; MrgX1 antag: inactive; MrgX1 agonist: 27*

What do the screens show for `COC1CCN(C(=O)CC2C(=O)NCCN2CC(C)(C)C)CC1` (stereo unspecified)?
RGS4 inh: inactive; MrgX1 PAM: inactive; RGS4 act: inactive; MrgX1 antag: inactive; MrgX1 agonist: inactive

How did Nc1ncnc2c1ncn2C1O[C@H](CO)[C@@H](O)[C@@H]1O (stereo partly specified) do in these assays?
MrgX1 PAM: inactive; MrgX1 antag: inactive; MrgX1 agonist: inactive

Results for C[C@@H]1CN(C2CCN(Cc3nc(C(c4ccccc4)c4ccccc4)no3)CC2)C[C@H](C)O1 ?
RGS4 inh: inactive; MrgX1 PAM: inactive; RGS4 act: inactive; MrgX1 antag: inactive; MrgX1 agonist: inactive

How did NNC(=O)c1cc2c(N3CCC(Cc4ccccc4)CC3)ncnc2s1 do in these assays?
RGS4 inh: inactive; MrgX1 PAM: inactive; RGS4 act: inactive; MrgX1 antag: inactive; MrgX1 agonist: inactive

What do the screens show for `Cc1sc2nc(CSC(C)C(=O)N(C)CC(=O)Nc3ccccc3C(F)(F)F)[nH]c(=O)c2c1C` (stereo unspecified)?
RGS4 inh: inactive; MrgX1 PAM: inactive; RGS4 act: -7.1*; MrgX1 antag: inactive; MrgX1 agonist: inactive

How did CC1(C)CC(=O)C(C(c2ccco2)C2C(=O)CC(C)(C)CC2=O)C(=O)C1 do in these assays?
RGS4 inh: inactive; MrgX1 PAM: inactive; RGS4 act: inactive; MrgX1 antag: -6.8*; MrgX1 agonist: inactive

What do the screens show for `Cc1c(NC(=O)Nc2ccc(Cl)cc2)c(=O)n(-c2ccccc2)n1C`?
RGS4 inh: inactive; MrgX1 PAM: inactive; RGS4 act: inactive; MrgX1 antag: -5.9*; MrgX1 agonist: inactive

Results for CCOC(=O)CSc1nc(-c2ccccc2)nc2c1oc1ccccc12 ?
RGS4 inh: inactive; MrgX1 PAM: inactive; RGS4 act: -7.3*; MrgX1 antag: inactive; MrgX1 agonist: inactive

Results for Cc1ccc(S(=O)(=O)NNC(=O)NC23CC4CC(CC(C4)C2)C3)cc1 ?
RGS4 inh: inactive; MrgX1 PAM: inactive; RGS4 act: inactive; MrgX1 antag: inactive; MrgX1 agonist: 28*

How did COc1cc(/C=N\N=C2/SC(CC(=O)O)C(=O)N2c2ccc(O)cc2)ccc1O (stereo unspecified) do in these assays?
RGS4 inh: inactive; MrgX1 PAM: inactive; RGS4 act: inactive; MrgX1 antag: -8.2*; MrgX1 agonist: inactive

What do the screens show for `CC1=NN(/C(=N\c2nnc(C)s2)Nc2ccc(C)cc2)[C@H](c2ccc(C)cc2)S1`?
RGS4 inh: inactive; MrgX1 PAM: inactive; RGS4 act: inactive; MrgX1 antag: inactive; MrgX1 agonist: 30*
